# In ChEMBL document CHEMBL1153971, “Design, synthesis, biological evaluation and molecular modelling studies of novel quinoline derivatives against Mycobacterium tuberculosis” (Bioorg Med Chem, 2009):
# Columns and labels:
# [1] = system: Mycobacterium tuberculosis; assay: Antimycobacterial activity against Mycobacterium tuberculosis H37Rv ATCC 27294 at 6.25 ug/mL by radiometric method; type: functional
# [2] = system: Mycobacterium tuberculosis; assay: Antimycobacterial activity against Mycobacterium tuberculosis H37Rv ATCC 27294 assessed as growth index at 6.25 ug/mL after 4 days by radiometric method; type: functional
# Summary of the method: (§1)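 M. tuberculosis H37Rv (ATCC 27294) in a BACTEC 460 radiometric culture. A single 6.25 µg/mL dose was given on day 1. Growth index was read daily from day 1 to day 9 against an untreated culture and an isoniazid-treated culture under identical conditions. Three independent readings were taken. Compounds were dissolved in DMSO.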
# [3] = Cytotoxicity against human THP1 cells assessed as cell viability at 10 ug/100 mL after 72 hrs by MTT assay; type: cell-based; conditions: THP-1 cells, read-out: Activity
# Summary of the method: (§2)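 Monocytic THP-1 cells were seeded at 10,000 cells/100 µL and cultured at 37 °C in 5% CO2. Compounds were added at 1 or 10 µg/100 µL, with medium plus DMSO as live control. After 24 or 72 h, MTT (stock 5 mg/mL) was added for 4 h, then isopropanol. Absorbance was read at 540 nm and reported as percent viability. Triplicates, mean of three readings.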
# [4] = system: Mycobacterium tuberculosis; assay: Antimycobacterial activity against Mycobacterium tuberculosis H37Rv ATCC 27294 assessed as growth index at 6.25 ug/mL after 6 days by radiometric method; type: functional; summary of the method: as §1
# [5] = system: Mycobacterium tuberculosis; assay: Antimycobacterial activity against Mycobacterium tuberculosis H37Rv ATCC 27294 assessed as growth index at 6.25 ug/mL after 9 days by radiometric method; type: functional; summary of the method: as §1
# [6] = system: Mycobacterium tuberculosis; assay: Antimycobacterial activity against Mycobacterium tuberculosis H37Rv ATCC 27294 assessed as growth index at 6.25 ug/mL after 5 days by radiometric method; type: functional; summary of the method: as §1
# [7] = system: Mycobacterium tuberculosis; assay: Antimycobacterial activity against Mycobacterium tuberculosis H37Rv ATCC 27294 assessed as growth index at 6.25 ug/mL after 3 days by radiometric method; type: functional; summary of the method: as §1
# [8] = system: Mycobacterium tuberculosis; assay: Antimycobacterial activity against Mycobacterium tuberculosis H37Rv ATCC 27294 assessed as growth index at 6.25 ug/mL after 2 days by radiometric method; type: functional; summary of the method: as §1
# [9] = system: Mycobacterium tuberculosis; assay: Antimycobacterial activity against Mycobacterium tuberculosis H37Rv ATCC 27294 assessed as growth inhibition at 6.25 ug/mL after 7 to 9 days by radiometric method; type: functional; conditions: read-out: GI
# Summary of the method: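 Single-concentration screen against H37Rv (ATCC 27294) by the BACTEC 460 radiometric method. Compound was added once at 6.25 µg/mL on day one. […] DMSO was the vehicle.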
# [10] = Cytotoxicity against human THP1 cells assessed as cell viability at 1 ug/100 mL after 72 hrs by MTT assay; type: cell-based; conditions: THP-1 cells, read-out: Activity; summary of the method: as §2
# [11] = Cytotoxicity against human THP1 cells assessed as cell viability at 10 ug/100 mL after 24 hrs by MTT assay; type: cell-based; conditions: THP-1 cells, read-out: Activity; summary of the method: as §2
# [12] = system: Mycobacterium tuberculosis; assay: Antimycobacterial activity against Mycobacterium tuberculosis H37Rv ATCC 27294 assessed as growth index at 6.25 ug/mL after 8 days by radiometric method; type: functional; summary of the method: as §1
# [13] = system: Mycobacterium tuberculosis; assay: Antimycobacterial activity against Mycobacterium tuberculosis H37Rv ATCC 27294 by radiometric method; type: functional
# Summary of the method: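 MIC against H37Rv by the BACTEC radiometric method. Five concentrations were tested: 6.25, […], 1.56, 0.78 and 0.39 µg/mL. Compounds were dissolved in DMSO.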
# [14] = system: Mycobacterium tuberculosis; assay: Antimycobacterial activity against Mycobacterium tuberculosis H37Rv ATCC 27294 assessed as growth index at 6.25 ug/mL after 1 day by radiometric method; type: functional; summary of the method: as §1
# [15] = system: Mycobacterium tuberculosis; assay: Antimycobacterial activity against Mycobacterium tuberculosis H37Rv ATCC 27294 assessed as growth index at 6.25 ug/mL after 7 days by radiometric method; type: functional; summary of the method: as §1
# [16] = Cytotoxicity against human THP1 cells assessed as cell viability at 1 ug/100 mL after 24 hrs by MTT assay; type: cell-based; conditions: THP-1 cells, read-out: Activity; summary of the method: as §2
smiles,measurement,setting,value
COc1nc2ccc(Br)cc2cc1C(NCc1ccncc1)c1ccccc1 (centres undefined),inhibition at 6.25 µg/mL,[1],17%
COC(=O)C(C(=O)n1cccn1)C(c1ccccc1)c1cc2cc(Br)ccc2nc1OC (mixture of isomers),inhibition at 6.25 µg/mL,[1],22%
COc1nc2ccc(Br)cc2cc1C(c1ccccc1)N1CCOCC1 (centres undefined),inhibition at 6.25 µg/mL,[1],69%
COC(=O)C(C(=O)N1CCCCC1)C(c1ccccc1)c1cc2cc(Br)ccc2nc1OC (centres undefined),inhibition at 6.25 µg/mL,[1],11%
COC(=O)C(C(=O)N1CCN(c2cccc(C(F)(F)F)c2)CC1)C(c1ccccc1)c1cc2cc(Br)ccc2nc1OC (centres undefined),inhibition at 6.25 µg/mL,[1],8%
CCOC(=O)C1CCN(C(c2ccccc2)c2cc3cc(Br)ccc3nc2OC)CC1 (centres undefined),inhibition at 6.25 µg/mL,[1],16%
COc1nc2ccc(Br)cc2cc1C(c1ccccc1)n1cccn1 (racemic),inhibition at 6.25 µg/mL,[1],99.5%
same,Growth_index,[2],0
same,"viability at 72 h, 10 ug/100 mL",[3],98%
same,Growth_index,[4],0
same,Growth_index,[5],0
same,Growth_index,[6],0
same,Growth_index,[7],0
same,Growth_index,[8],0
same,inhibition of growth at 6.25 µg/mL,[9],99.5%
same,"viability at 72 h, 1 ug/100 mL",[10],100%
same,"viability at 24 h, 10 ug/100 mL",[11],75%
same,Growth_index,[12],0
same,MIC,[13],6.25 µg/mL
same,Growth_index,[14],1
same,Growth_index,[15],0
same,"viability at 24 h, 1 ug/100 mL",[16],71%
COc1nc2ccc(Br)cc2cc1C(c1ccccc1)n1ccc2ccccc21 (centres undefined),inhibition at 6.25 µg/mL,[1],8%
COc1nc2ccc(Br)cc2cc1C(c1ccccc1)n1ccnc1 (racemic),inhibition at 6.25 µg/mL,[1],94.2%
same,Growth_index,[2],28
same,"viability at 72 h, 10 ug/100 mL",[3],67%
same,Growth_index,[4],33
same,Growth_index,[5],56
same,Growth_index,[6],34
same,Growth_index,[7],25
same,Growth_index,[8],22
same,inhibition of growth at 6.25 µg/mL,[9],94.2%
same,"viability at 72 h, 1 ug/100 mL",[10],67%
same,"viability at 24 h, 10 ug/100 mL",[11],56%
same,Growth_index,[12],35
same,MIC,[13],6.25 µg/mL
same,Growth_index,[14],12
same,Growth_index,[15],35
same,"viability at 24 h, 1 ug/100 mL",[16],74%
COc1nc2ccc(Br)cc2cc1C(Nc1ccc2oc(=O)ccc2c1)c1ccccc1 (racemic),inhibition at 6.25 µg/mL,[1],92.5%
same,Growth_index,[2],45
same,"viability at 72 h, 10 ug/100 mL",[3],100%
same,Growth_index,[4],48
same,Growth_index,[5],55
same,Growth_index,[6],52
same,Growth_index,[7],37
same,Growth_index,[8],27
same,inhibition of growth at 6.25 µg/mL,[9],92.5%
same,"viability at 72 h, 1 ug/100 mL",[10],100%
same,"viability at 24 h, 10 ug/100 mL",[11],100%
same,Growth_index,[12],53
same,MIC,[13],6.25 µg/mL
same,Growth_index,[14],15
same,Growth_index,[15],53
same,"viability at 24 h, 1 ug/100 mL",[16],100%
COc1nc2ccc(Br)cc2cc1C(c1ccccc1)n1cnc([N+](=O)[O-])c1 (centres undefined),inhibition at 6.25 µg/mL,[1],14%
COc1nc2ccc(Br)cc2cc1C(c1ccccc1)n1nnnc1C (centres undefined),inhibition at 6.25 µg/mL,[1],14%
COc1nc2ccc(Br)cc2cc1C(c1ccccc1)N1CCCCC1 (centres undefined),inhibition at 6.25 µg/mL,[1],53%
COc1nc2ccc(Br)cc2cc1C(c1ccccc1)N1CCN(c2cccc(C(F)(F)F)c2)CC1 (centres undefined),inhibition at 6.25 µg/mL,[1],100%
same,Growth_index,[2],0
same,"viability at 72 h, 10 ug/100 mL",[3],97%
same,Growth_index,[4],0
same,Growth_index,[5],0
same,Growth_index,[6],0
same,Growth_index,[7],0
same,Growth_index,[8],0
same,inhibition of growth at 6.25 µg/mL,[9],100%
same,"viability at 72 h, 1 ug/100 mL",[10],100%
same,"viability at 24 h, 10 ug/100 mL",[11],97%
same,Growth_index,[12],0
same,MIC,[13],6.25 µg/mL
same,Growth_index,[14],1
same,Growth_index,[15],0
same,"viability at 24 h, 1 ug/100 mL",[16],87%
CCOC(=O)C(c1cccc2ccccc12)C(c1ccccc1)c1cc2cc(Br)ccc2nc1OC (mixture of isomers),inhibition at 6.25 µg/mL,[1],0%
COC(=O)C(C(=O)N1CCOCC1)C(c1ccccc1)c1cc2cc(Br)ccc2nc1OC (centres undefined),inhibition at 6.25 µg/mL,[1],5%
CCOC(=O)C1CCCN1C(c1ccccc1)c1cc2cc(Br)ccc2nc1OC (centres undefined),inhibition at 6.25 µg/mL,[1],18%
COC(=O)C(C(=O)N1CCCC1)C(c1ccccc1)c1cc2cc(Br)ccc2nc1OC (centres undefined),inhibition at 6.25 µg/mL,[1],5%
NNC(=O)c1ccncc1 [ISONIAZID],inhibition of growth at 6.25 µg/mL,[9],99.3%
